Measurements reported in PubChem BioAssay.
Records with an inconclusive call do not appear. Active and inactive are the calls of the source.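 The calls were made as follows, unless noted: active = growth inhibition above 25% in both replicates, a cutoff set 3 SD above the mean; inconclusive = above 25% in only one replicate; inactive = the rest.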

Columns and labels:
[1] = S. cerevisiae growth inhibition in permissive medium (OD615), pilot counter-assay for S. cerevisiae lifespan shortening project, permissive growth control (AID 705); conditions: OD615, 24 h, at 10 µM, active compounds read high
Method in brief: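 Test system: Saccharomyces cerevisiae strain carrying genetically modified DeaD replicative-lifespan system; buffer or medium: SC raffinose/galactose permissive medium; dosing: one dose 10 µM, DMSO 0.25% final; times: 24 h exposure, 30 °C; measured by: OD at 615 nm; read-out basis: growth inhibition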

[2] = S. cerevisiae growth inhibition in restrictive medium, OD615, pilot screen, restrictive growth control, yeast lifespan reduction project (AID 706;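 active = growth inhibition above a set limit, 3 SD over mean compound inhibition, in both replicates, cut at about 43% in these data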;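 also: modified DeaD lifespan yeast strain shifted to restrictive glucose medium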); conditions: OD615, 48 h, at 10 µM, active compounds read high
Method in brief: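 material = engineered S. cerevisiae DeaD strain | buffer or medium = glucose-based CSMM-D restrictive medium | dosing = one concentration, 10 µM final, 0.25% DMSO | schedule = 4 h pre-growth plus 48 h compound exposure, 30 °C | detection = OD615 absorbance reading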

[3] = doxorubicin toxicity protection in MRP-1 cells – H69AR cells, CellTiter-Glo, duplicate, MRP-1 activator project, pilot screen (AID 807;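 active = viability increase at or above a cutoff of the median across tested compounds plus 3 SD, cut at about 8.5% in these data, passing the limit was not always enough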;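 also: compound pretreatment 18-22 h then 72 h combined with doxorubicin; 0% = doxorubicin alone and 100% = vehicle without doxorubicin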); conditions: H69AR viability with doxorubicin, CellTiter-Glo luminescence; at 10 µM; active compounds read high
[4] = viability of HCT116 without oncogenic beta-catenin – human colon tumor cells, pilot screen (AID 823;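 active = cell viability at or below a set limit in both duplicate runs, the limit being the all-compound median minus 4 SD, cut at about 23% in these data, passing the limit was not always enough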;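 also: 0% = wells killed by 20 µM Hyamine and 100% = untreated DMSO cell wells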); conditions: HCT116 beta-catenin knockout viability, CellTiter-Glo, 60 h; at 10 µM; active compounds read low
[5] = viability of PTEN-null HCT116 cells – cell-based, HCT116 clonal line, CellTiter-Glo, pilot screen (AID 824;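 active = viability at or below 27.92% in each of two runs, the all-compound median minus 4 SD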;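 also: 0% = 20 µM Hyamine control and 100% = vehicle cell control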); conditions: HCT116 PTEN-deleted viability, 60 h, at 10 µM, active compounds read low
[6] = RAM pathway blockade in budding yeast – dse1pr::URA3 reporter, 5-FOA selection, pilot screen (AID 869;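 active = inhibition over a set limit, the all-compound mean plus 3 SD, in both replicate runs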;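 also: 0% = DMSO wells with no growth and 100% = 10 µM 1-NA-PP1 with full growth; RAM network block rescues cells from 5-FOA so hits raise OD615 growth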); conditions: S. cerevisiae dse1pr::URA3 5-FOA growth, OD615, 2 d; at 10 µM; active compounds read high; strain carries analog-sensitive mutant Cbk1 kinase
[7] = RAM signaling pathway blockade in yeast – S. cerevisiae, Pdr1DBD-CYC8 efflux-inhibited sensitized strain, primary screen (AID 1298;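 active = RAM network inhibition above 8.4% in each of two replicates, 3 SD over the compound average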;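 also: 0% = DMSO untreated cells without growth and 100% = 10 µM 1-NA-PP1 full growth; higher means more yeast growth rescued from 5-FOA killing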); conditions: S. cerevisiae cbk1-as DSE1-URA3 strain, 5-FOA growth OD615, 2 d; at 50 µM; active compounds read high

Cc1cc(C)n(S(=O)(=O)c2ccc(Cl)c(Cl)c2Cl)n1
inactive: growth inhibition [1] -8.03% | growth inhibition [2] 4.29% | viability increase [3] -4.34% | viability [4] 86% | viability [5] 84.6% | inhibition [6] 1.17% | RAM network inhibition [7] 3.65%

Nc1nonc1/C(=N/O)N1CCN(CCO)CC1
inactive: growth inhibition [1] 1.46% | growth inhibition [2] -1.22% | viability increase [3] 0% | viability [4] 104% | viability [5] 100% | inhibition [6] 1.46% | RAM network inhibition [7] 0.95%

Cc1ccc(NC(=O)CSc2nnc(Cn3c(=O)sc4ccccc43)n2C)cc1Cl
inactive: growth inhibition [1] -1.48% | growth inhibition [2] -18.1% | viability increase [3] -4.78% | viability [4] 92.3% | viability [5] 86.6% | inhibition [6] 1.81% | RAM network inhibition [7] 4.65%

CCOCCCn1cnc2c([nH]c3cc(OC)ccc32)c1=O
inactive: growth inhibition [1] -14.1% | growth inhibition [2] -13.8% | viability increase [3] -0.55% | viability [4] 95.8% | viability [5] 96.9% | inhibition [6] 1.41% | RAM network inhibition [7] 5.51%

COc1ccc(OC)c(C2C(C(=O)Nc3ccccc3OC)=C(C)Nc3nc(CCCO)nn32)c1 (configuration not stated)
inactive: growth inhibition [1] 4.07% | growth inhibition [2] -1.39% | viability increase [3] -2.08% | viability [4] 98.9% | viability [5] 96.8% | inhibition [6] 3.86% | RAM network inhibition [7] 4.26%

CC1CCCC(C)N1CCCNC(=O)c1cc2c(=O)n(C)c3ccccc3c2n1C (configuration not stated)
inactive: growth inhibition [1] -11.5% | growth inhibition [2] -10.6% | viability increase [3] -6.03% | viability [4] 68.9% | viability [5] 71.5% | inhibition [6] -0.625% | RAM network inhibition [7] 2.26%

CC(Oc1ccc(Cl)cc1Cl)C(=O)NCCCN1CCOCC1 (configuration not stated)
inactive: growth inhibition [1] -8.88% | growth inhibition [2] -10.2% | viability increase [3] 0.14% | viability [4] 96% | viability [5] 95% | inhibition [6] -0.36% | RAM network inhibition [7] 0.47%

COc1ccc(N(CC(=O)Nc2ccc(C)cn2)S(=O)(=O)c2c(C)nn(C)c2C)cc1
inactive: growth inhibition [1] -17.5% | growth inhibition [2] -9.45% | viability increase [3] -1.95% | viability [4] 97.5% | viability [5] 96.2% | inhibition [6] 0.055% | RAM network inhibition [7] 5.27%

CCCN(CCC)C(=O)COc1cc(=O)n(CC)c2ccccc12
inactive: growth inhibition [1] -17.4% | growth inhibition [2] -2.75% | viability increase [3] -1.75% | viability [4] 99.8% | viability [5] 89.3% | inhibition [6] 0.52% | RAM network inhibition [7] 0.9%

Cc1ccc(-c2nc(CS(=O)(=O)CC(=O)NCCCN3CCN(C)CC3)c(C)o2)cc1
inactive: growth inhibition [1] -9.1% | growth inhibition [2] -15.2% | viability increase [3] 0.53% | viability [4] 89.4% | viability [5] 94.7% | inhibition [6] 1.34% | RAM network inhibition [7] -0.16%

CCOc1ccc2nc(NC(=O)COC)sc2c1
inactive: growth inhibition [1] -7.05% | growth inhibition [2] -13.8% | viability increase [3] 0.64% | viability [4] 102% | viability [5] 102% | inhibition [6] 1.05% | RAM network inhibition [7] 1.66%

Cc1cc(C)c2c(N)c(C(=O)Nc3nccs3)sc2n1
inactive: growth inhibition [1] 0.355% | growth inhibition [2] 16.4% | viability increase [3] -5.52% | viability [4] 87.8% | viability [5] 90.5% | inhibition [6] 2% | RAM network inhibition [7] -0.11%

O=C(c1nnc(Cc2ccc(Cl)cc2)o1)N1CCOCC1
inactive: growth inhibition [1] -7.58% | growth inhibition [2] 1.76% | viability increase [3] -0.86% | viability [4] 105% | viability [5] 107% | inhibition [6] 1.23% | RAM network inhibition [7] 0.99%

O=C(Nc1nc2ccccc2n1CCOc1ccc(Cl)cc1)c1ccco1
active: viability [4] 11.8% | viability [5] 16.8%
inactive: growth inhibition [1] 0.61% | growth inhibition [2] -2.21% | viability increase [3] -3.5% | inhibition [6] 0.745% | RAM network inhibition [7] 4.7%

CCOC(=O)c1cc2c(=O)n3ccccc3nc2n(CCCOC)c1=NC(=O)c1cccnc1
inactive: growth inhibition [1] -0.71% | growth inhibition [2] -4.29% | viability increase [3] -4.22% | viability [4] 112% | viability [5] 93.7% | inhibition [6] 0.775% | RAM network inhibition [7] 3.03%

NC(=O)c1cccc(S(=O)(=O)N2CC(c3ccccc3)CC2=O)c1 (configuration not stated)
inactive: growth inhibition [1] -15.8% | growth inhibition [2] -15% | viability increase [3] -1.11% | viability [4] 99.5% | viability [5] 96.1% | inhibition [6] 0.075% | RAM network inhibition [7] -0.76%

COc1ccc(OC)c(NC(=O)c2nnn(CCc3ccccc3)c2N)c1
inactive: growth inhibition [1] -5.97% | growth inhibition [2] -3.14% | viability increase [3] -4.62% | viability [4] 88% | viability [5] 89.7% | inhibition [6] 1.85% | RAM network inhibition [7] 13.1%

Cc1nc2ccccn2c1/C(O)=C1\C(=O)C(=O)N(CCCN(C)C)C1c1ccc(Cl)cc1 (configuration not stated)
inactive: growth inhibition [1] -12.2% | growth inhibition [2] -4.13% | viability increase [3] -1.34% | viability [4] 109% | viability [5] 95.9% | inhibition [6] 0.18% | RAM network inhibition [7] -1.78%

CN(C)S(=O)(=O)c1ccc(C(=O)Nc2ccc(Cl)cc2)cc1
inactive: growth inhibition [1] -3.1% | growth inhibition [2] -5.55% | viability increase [3] -1.63% | viability [4] 77.5% | viability [5] 88.8% | inhibition [6] 2.33% | RAM network inhibition [7] 3.74%

Cc1ccc(S(=O)(=O)N(C)CCCC(=O)Nc2ccncc2)cc1
inactive: growth inhibition [1] -2.16% | growth inhibition [2] -6.8% | viability increase [3] -0.64% | viability [4] 79.4% | viability [5] 79% | inhibition [6] 0.13% | RAM network inhibition [7] 1.94%

Cc1ccc(C)c(N(C)S(=O)(=O)c2cccc3nsnc23)c1
inactive: growth inhibition [1] -6.8% | growth inhibition [2] -6.89% | viability increase [3] -3.51% | viability [4] 79.5% | viability [5] 75.5% | inhibition [6] 0.92% | RAM network inhibition [7] 7.63%

Cn1c(=O)c2c(nc(NC3CCCCC3)n2Cc2ccccc2)n(C)c1=O
inactive: growth inhibition [1] -0.82% | growth inhibition [2] 4.89% | viability increase [3] -3.11% | viability [4] 78.9% | viability [5] 75.5% | inhibition [6] 2.92% | RAM network inhibition [7] 3.48%

Cc1ccc2oc(=O)n(CCOc3ccccc3Cl)c2c1
inactive: growth inhibition [1] 2.37% | growth inhibition [2] 0.755% | viability increase [3] 2.94% | viability [4] 88.5% | viability [5] 83.9% | inhibition [6] 0.955% | RAM network inhibition [7] 2.66%

CCOC(=O)C1CCN(C(=O)c2cc3c(-c4ccc(OC)c(OC)c4)nn(C)c3s2)CC1
inactive: growth inhibition [1] -7.02% | growth inhibition [2] -7.66% | viability increase [3] -2.04% | viability [4] 107% | viability [5] 98.9% | inhibition [6] 0.595% | RAM network inhibition [7] 5.7%

CCOCCn1c(SCc2ccccc2)nc2c1c(=O)[nH]c(=O)n2C
inactive: growth inhibition [1] -16.6% | growth inhibition [2] -27.6% | viability increase [3] -1.41% | viability [4] 104% | viability [5] 96.7% | inhibition [6] 0.205% | RAM network inhibition [7] 7.51%

CCOCCCNC(=O)C(NC(=O)c1ccc2c(c1)OCO2)c1ccc(OC)cc1 (configuration not stated)
inactive: growth inhibition [1] -12.5% | growth inhibition [2] -24.3% | viability increase [3] -2% | viability [4] 101% | viability [5] 96.3% | inhibition [6] 1.6% | RAM network inhibition [7] 3.11%

c1ccc(OCc2nn3c(-c4ccccn4)nnc3s2)cc1
inactive: growth inhibition [1] 7.46% | growth inhibition [2] 34% | viability increase [3] 0.02% | viability [4] 104% | viability [5] 94% | inhibition [6] 1.48% | RAM network inhibition [7] 2.54%

COC(=O)c1nc2n(n1)C(c1cccc(Cl)c1)C1=C(CC(C)(C)CC1=O)N2 (configuration not stated)
inactive: growth inhibition [1] 2.12% | growth inhibition [2] -2.75% | viability increase [3] -2.72% | viability [4] 98.7% | viability [5] 99.8% | inhibition [6] 0.75% | RAM network inhibition [7] -0.77%

CCN(CC(=O)NCc1ccc(F)cc1)C(=O)C1CCN(C(=O)Nc2ccccc2)CC1
inactive: growth inhibition [1] -2.92% | growth inhibition [2] -6.36% | viability increase [3] -0.13% | viability [4] 96.2% | viability [5] 98.6% | inhibition [6] 1.25% | RAM network inhibition [7] 0.37%

O=C(Cc1cccs1)Nc1nnc(-c2ccncc2)s1
inactive: growth inhibition [1] -0.91% | growth inhibition [2] 3.21% | viability increase [3] 2.53% | viability [4] 108% | viability [5] 98.8% | inhibition [6] 0.38% | RAM network inhibition [7] 0.83%

C=CCOC(=O)COc1ccc2c(C)c(C)c(=O)oc2c1
inactive: growth inhibition [1] -17.9% | growth inhibition [2] -6.88% | viability increase [3] 0.26% | viability [4] 96.6% | viability [5] 95.9% | inhibition [6] 0.765% | RAM network inhibition [7] 4.38%

O=S(=O)(NCCN1CCCC1)c1cccc2cccnc12
inactive: growth inhibition [1] -4.34% | growth inhibition [2] 14.2% | viability increase [3] -2.62% | viability [4] 99.8% | viability [5] 92.9% | inhibition [6] 0.34% | RAM network inhibition [7] 5.38%

CC1CCN(C(=O)c2ccc(NC(=O)C3CCCO3)cc2)CC1 (configuration not stated)
inactive: growth inhibition [1] -31.4% | growth inhibition [2] -18.3% | viability increase [3] -0.41% | viability [4] 96.4% | viability [5] 94.3% | inhibition [6] 1.26% | RAM network inhibition [7] 3.59%

COc1ccc(NC(=O)CN(c2cc(C)cc(C)c2)S(=O)(=O)c2c(C)noc2C)cc1
inactive: growth inhibition [1] -19.1% | growth inhibition [2] -14.2% | viability increase [3] -2.45% | viability [4] 95.2% | viability [5] 101% | inhibition [6] 0.19% | RAM network inhibition [7] 2.39%

Cc1c(C(=O)NCc2ccccn2)sc2nc(-c3ccccc3)cn12
inactive: growth inhibition [1] 6.98% | growth inhibition [2] 13.1% | viability increase [3] 0.68% | viability [4] 112% | viability [5] 101% | inhibition [6] 0.91% | RAM network inhibition [7] 0.57%

CCOC(=O)c1cc2c(=O)n3ccccc3nc2n(CCOC)c1=NC(=O)C(C)(C)C
inactive: growth inhibition [1] -6.44% | growth inhibition [2] -18.2% | viability increase [3] -3.78% | viability [4] 93.6% | viability [5] 96.9% | inhibition [6] -0.545% | RAM network inhibition [7] 5.12%
